Results gathered from unrelated publications.
MTNR1B: Melatonin receptor type 1B (MTNR1B, Homo sapiens, UniProt P49286)
PDE4D: 3',5'-cyclic-AMP phosphodiesterase 4D (PDE4D, Homo sapiens, UniProt Q08499)
MAK: Serine/threonine-protein kinase MAK (MAK, Homo sapiens, UniProt P20794)

COc1ccc2[nH]cc(CCNC(=O)CI)c2c1
Emax (MTNR1B; cAMP, agonist, TR-FRET; CHO-K1; 20 min): 103%

C[C@@]12C[C@@]3(O)O[C@@H](O1)[C@]1(COC(=O)c4ccccc4)[C@H]3C[C@@]12O[C@@H]1O[C@H](CO)[C@@H](O)[C@H](O)[C@H]1O
inhibition (PDE4D; enzyme activity, inhibitor, radiometric; 50 µM): 2.88%

COc1ccc2cccc(C(CO)CNC(=O)CF)c2c1 (stereo not shown)
Emax (MTNR1B; cAMP, agonist, TR-FRET; CHO-K1; 20 min): 93%

CN[C@@H](C)[C@H](O)c1ccccc1
inhibition (PDE4D; enzyme activity, inhibitor, radiometric; 50 µM): -7.03%

O=C1C[C@@H]2OCC=C3CN4CC[C@]56c7ccccc7N1[C@H]5[C@H]2[C@H]3C[C@H]46
inhibition (Cyclin-dependent kinase 7, with cyclin H (CDK7, Homo sapiens, UniProt P50613); enzyme activity, inhibitor, ADP detection; 10 µM): 38.1%

Nc1ncc(-c2nc(N3CCOCC3)nc(N3CCOCC3)n2)c(C(F)F)n1
remaining binding (MAK; binding, competition with immobilised ligand; 10 µM): 100%

CN[C@]1(c2ccccc2Cl)CCCCC1=O
inhibition (Mitogen-activated protein kinase 1 (MAPK1, Homo sapiens, UniProt P28482); enzyme activity, inhibitor; 30 µM): -3%

CC(=O)O[C@H]1C[C@H]2[C@@H]([C@H](OC(C)=O)C[C@@H]3CC(NCCCNc4ccnc5cc(Cl)ccc45)CC[C@@]32C)[C@@H]2CC[C@H]([C@H](C)CCCNCCCNc3ccnc4cc(Cl)ccc34)[C@@]12C (mixture of isomers)
inhibition (Botulinum neurotoxin type A, protease (Clostridium botulinum, UniProt P0DPI0); enzyme activity, inhibitor; 10 µM): 99%

COc1ncccc1-c1cnn2ccc(N3CCN(C(=O)OC(C)C)CC3)nc12
remaining binding (Non-receptor tyrosine-protein kinase TNK1 (TNK1, Homo sapiens, UniProt Q13470); binding, competition with immobilised ligand; 1 µM): 100%

Cc1nn(C)cc1-c1nc2c(N3CCN(Cc4ccc(Cl)cc4)CC3)c(Cl)cnc2[nH]1
remaining binding (MAK; binding, competition with immobilised ligand; 1 µM): 85%
